In ChEMBL document CHEMBL2034874, “5-acetyl-2-arylbenzimidazoles as antiviral agents. Part 4” (Eur J Med Chem, 2012):

What was measured:
[1] = Cytotoxicity against human MT4 cells after 96 hrs by MTT assay; format: cell-based
How it was run: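 Exponentially growing MT-4 cells seeded at 1×10^5 cells/mL in RPMI-1640 with 10% FBS and incubated with serial compound dilutions at 37 °C and 5% CO2. Viability measured by MTT after 96 h. CC50 by linear regression against untreated controls.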

[2] = system: Human immunodeficiency virus 1; experiment: Antiviral activity against HIV1 3B infected in human MT4 cells assessed as inhibition of virus-induced cytopathogenicity after 4 days by MTT assay; format: functional, organism-based; conditions: Human immunodeficiency virus 1, 3B, MT4, 96 h
How it was run: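 MT-4 cells (1×10^4/well) in RPMI with serial compound dilutions, infected with HIV-1 IIIB at 100 CCID50 (m.o.i. 0.01). Viability measured by MTT after 4 days at 37 °C. EC50 for 50% protection from cytopathogenicity obtained by linear regression against untreated controls.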

[3] = Cytotoxicity against MDBK cells after 48 to 96 hrs by MTT assay; format: cell-based, Bos taurus; conditions: cattle
How it was run: (§1)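 Mock-infected MDBK (6×10^5 cells/mL, MEM-E with 10% horse serum) or BHK (1×10^6 cells/mL, MEM-E with 10% FBS) cells incubated with serial compound dilutions at 37 °C and 5% CO2. Viability measured by MTT after 48–96 h. CC50 by linear regression against untreated controls.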

[4] = Antiviral activity against BVDV1 NADL ATCC VR-534 infected in MDBK cells assessed as inhibition of virus-induced cytopathogenicity after 3 to 4 days by MTT assay; format: functional, cell-based, Bovine viral diarrhea virus 1-NADL; conditions: Bovine viral diarrhea virus isolates and strains, ATCC VR-534, MDBK
How it was run: (§2)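 BHK (5×10^4/well) or MDBK (3×10^4/well) cells grown to confluent monolayers overnight, infected at m.o.i. 0.01 in maintenance MEM-Earl with 0.5% inactivated FBS. Serially diluted compounds added after 1 h. Viability read by MTT after 3–4 days at 37 °C. Values are expressed as % of untreated controls, and EC50 is derived by linear regression. Duplicate samples.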

[5] = Cytotoxicity against BHK21 cells by MTT assay; format: cell-based, Mesocricetus auratus; conditions: hamster, BHK-21 cells; how it was run: as §1
Yellow fever virus = experiment: Antiviral activity against Yellow fever virus 17D infected in BHK21 cells assessed as inhibition of virus-induced cytopathogenicity after 3 to 4 days by MTT assay; format: functional, cell-based; conditions: BHK-21
[6] = system: Mammalian orthoreovirus 1; experiment: Antiviral activity against Reovirus 1 3651 ATCC VR-214 infected in BHK21 cells assessed as inhibition of virus-induced cytopathogenicity after 3 to 4 days by MTT assay; format: functional, organism-based; conditions: Mammalian orthoreovirus 1, 3651 ATCC VR-214, BHK-21; how it was run: as §2
[7] = Cytotoxicity against african green monkey Vero 76 cells after 48 to 96 hrs by MTT assay; format: cell-based; conditions: chlorocebus sabaeus
Coxsackievirus B5 = experiment: Antiviral activity against Coxsackie virus type B5 Ohio-1 ATCC VR-29 infected in african green monkey Vero-76 cells assessed as reduction in viral plaque after 3 days by crystal violet staining; format: functional, organism-based; conditions: Enterovirus B, Ohio-1 ATCC VR-29, Vero 76, 72 h
How it was run: (§3)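 Vero-76 monolayers (2×10^5 cells/well) infected for 2 h at 50–100 PFU/well. Unadsorbed virus removed. D-MEM with 1% inactivated FBS, 0.75% methylcellulose and serial compound dilutions added. Incubation at 37 °C for 3 days (CVB-5, HSV-1) or 5 days (RSV). Fixed and stained with 50% ethanol/0.8% crystal violet, then plaques counted. EC50 by linear regression versus untreated controls.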

Poliovirus 1 = experiment: Antiviral activity against Polio virus type 1 strain sabin ATCC VR-1562 infected in african green monkey Vero-76 cells assessed as reduction in viral plaque after 2 days by crystal violet staining; format: functional, cell-based, Human poliovirus 1 strain Sabin; conditions: Enterovirus C, ATCC VR-1562, Vero 76, 48 h
[8] = system: Vesicular stomatitis Indiana virus; experiment: Antiviral activity against Vesicular stomatitis virus indiana ATCC VR-1540 infected in african green monkey Vero-76 cells assessed as reduction in viral plaque after 2 days by crystal violet staining; format: functional, organism-based; conditions: ATCC VR-1540, Vero 76, 48 h
Vaccinia virus = experiment: Antiviral activity against Vaccinia virus Elstree-Lister ATCC VR-1549 infected in african green monkey Vero-76 cells assessed as reduction in viral plaque after 3 days by crystal violet staining; format: functional, organism-based; conditions: Orthopoxvirus vaccinia, Elstree-Lister ATCC VR-1549, Vero 76, 72 h
Human alphaherpesvirus 1 = experiment: Antiviral activity against Herpes simplex virus type 1 KOS ATCC VR-1493 infected in african green monkey Vero-76 cells assessed as reduction in viral plaque after 3 days by crystal violet staining; format: functional, organism-based; conditions: Human alphaherpesvirus 1, KOS ATCC VR1493, Vero 76, 72 h; how it was run: as §3
[9] = Antiviral activity against Human respiratory syncytial virus A2 ATCC VR-1540 infected in african green monkey Vero-76 cells assessed as reduction in viral plaque after 5 days by crystal violet staining; format: functional, cell-based; conditions: ATCC VR-1540, Vero 76, 120 h; how it was run: as §3

Compound	CC50 at 96 h [1]	EC50 [2]	CC50 [3]	EC50 [4]	CC50 [5]	EC50 (Yellow fever virus)	EC50 [6]	CC50 [7]	EC50 (Coxsackievirus B5)	EC50 (Poliovirus 1)	EC50 [8]	EC50 (Vaccinia virus)	EC50 (Human alphaherpesvirus 1)	EC50 [9]
CC(=O)c1ccc2[nH]c(C3CCCCC3)nc2c1	> 100 µM	> 100 µM	> 100 µM	> 100 µM	> 100 µM	> 100 µM	> 100 µM	> 100 µM	47 µM	> 100 µM	> 100 µM	> 100 µM	> 100 µM	
C/C(=N\NC(N)=S)c1ccc2c(c1)nc(-c1ccoc1)n2C1CCCCC1	21 µM	> 21 µM	> 100 µM	> 100 µM	> 100 µM	> 100 µM		25 µM	> 25 µM	> 25 µM	> 25 µM	> 25 µM	> 25 µM	
C/C(=N\NC(N)=S)c1ccc2c(c1)nc(-c1ccccc1)n2C1CCCCC1	20 µM	10 µM	24 µM	4.5 µM	38 µM	9 µM	> 38 µM	20 µM	> 20 µM	> 20 µM	> 20 µM	> 20 µM	> 20 µM	> 20 µM
C/C(=N\NC(N)=S)c1ccc2c(c1)nc(-c1ccccn1)n2C1CCCCC1	23 µM	> 23 µM	41 µM	26 µM	24 µM	> 24 µM		20 µM	> 20 µM	> 20 µM	> 20 µM	> 20 µM	> 20 µM	
COc1ccc(-c2nc3cc(C(C)=O)ccc3n2C2CCCCC2)c(OC)c1	21 µM	> 21 µM	21 µM	> 21 µM	8.5 µM	> 8.5 µM	> 85 µM	70 µM	> 70 µM	> 70 µM	> 70 µM	> 70 µM	> 70 µM	> 70 µM
C/C(=N\NC(N)=S)c1ccc2[nH]c(-c3ccc(Cl)cc3)nc2c1	2 µM	> 2 µM	> 100 µM	0.85 µM	> 100 µM	> 100 µM	> 100 µM	> 100 µM	> 100 µM	> 100 µM	> 100 µM	> 100 µM		
C/C(=N\NC(N)=S)c1ccc2[nH]c(-c3ccccc3)nc2c1	≥ 100 µM	> 100 µM	32 µM	3.8 µM	32 µM	> 32 µM	> 32 µM	> 100 µM	> 100 µM	> 100 µM	> 100 µM			> 100 µM
CC(=O)c1ccc2[nH]c(-c3ccoc3)nc2c1	> 100 µM	> 100 µM	≥ 100 µM	22 µM	98 µM	> 98 µM		> 100 µM	> 100 µM	> 100 µM	> 100 µM	> 100 µM	> 100 µM	
COc1ccc(-c2nc3cc(/C(C)=N/NC(N)=S)ccc3n2C2CCCCC2)cc1	39 µM	> 39 µM	32 µM	7 µM				40 µM	> 40 µM	> 40 µM	> 40 µM	> 40 µM	> 40 µM	> 40 µM
COc1ccc(-c2nc3cc(C(C)=O)ccc3[nH]2)c(OC)c1	50 µM	> 50 µM	73 µM	21 µM	50 µM	> 50 µM		> 100 µM	> 100 µM	> 100 µM		> 100 µM		
CC(=O)c1ccc2c(c1)nc(-c1ccccn1)n2C1CCCCC1	70 µM	> 70 µM	> 100 µM	> 100 µM	≥ 100 µM	> 100 µM		> 90 µM	> 90 µM	> 90 µM	> 90 µM	> 90 µM	> 90 µM	
COc1ccc(-c2nc3cc(/C(C)=N/NC(N)=O)ccc3[nH]2)c(OC)c1	21 µM	≥ 21 µM	> 100 µM	2.55 µM	≥ 100 µM	> 100 µM	> 100 µM	80 µM	> 80 µM	> 80 µM	> 80 µM	80 µM		
C/C(=N\NC(N)=S)c1ccc2[nH]c(-c3ccc(C(F)(F)F)cc3)nc2c1	2 µM	> 2 µM	5 µM	> 1.8 µM	5 µM	> 5 µM		22 µM	> 22 µM	> 22 µM				
COc1ccc(-c2nc3cc(C(C)=O)ccc3[nH]2)cc1	24 µM	> 24 µM	58 µM	> 58 µM	40 µM	> 40 µM		> 100 µM	> 100 µM	> 100 µM		> 100 µM		
CC(=O)c1ccc2c(c1)nc(-c1ccoc1)n2C1CCCCC1	63 µM	> 63 µM	> 100 µM	> 100 µM	77 µM	> 77 µM		80 µM	> 80 µM	> 80 µM		> 80 µM	> 80 µM	
COc1ccc(-c2nc3cc(/C(C)=N/O)ccc3[nH]2)c(OC)c1OC	51 µM	> 51 µM	> 100 µM	> 100 µM	> 100 µM	> 100 µM	> 100 µM	> 100 µM	> 100 µM	> 100 µM		> 100 µM	> 100 µM	
COc1ccc(-c2nc3cc(/C(C)=N/NC(N)=O)ccc3n2C2CCCCC2)c(OC)c1	23 µM	> 23 µM	36 µM	22 µM	19 µM	> 19 µM		20 µM	> 20 µM	> 20 µM		> 20 µM	> 20 µM	
COc1ccc(-c2nc3cc(/C(C)=N/NC(N)=S)ccc3[nH]2)cc1	5 µM	> 5 µM	13 µM	1.85 µM	13 µM	> 13 µM	> 13 µM	> 100 µM	> 100 µM	> 100 µM	> 100 µM	> 100 µM		
C/C(=N\NC(N)=S)c1ccc2[nH]c(C3CCCCC3)nc2c1	48 µM	> 48 µM	> 100 µM	16 µM	24 µM	> 24 µM		> 100 µM	> 100 µM	> 100 µM	> 100 µM	> 100 µM		> 100 µM
COc1ccc(-c2nc3cc(C(C)O)ccc3[nH]2)c(OC)c1OC (stereo unspecified)	79 µM	> 79 µM	60 µM	> 60 µM	60 µM	> 60 µM	> 100 µM	≥ 100 µM	> 100 µM	> 100 µM		> 100 µM	> 100 µM	> 100 µM
